Results taken from ChEMBL document CHEMBL5030522, “A Convenient Chemoenzymatic Preparation of Chimeric Macrocyclic Peptide Antibiotics with Potent Activity against Gram-Negative Pathogens” (2021).
In brackets after ≈: the same amount, converted by molar mass. Numbered stars: 1 amine (or outer) side, 2 acyl side, 3 side chain; on linkers, the order of the positions; unused ones are H or OH. Bridge positions count the residues as written; N and C are the ends. Square brackets hold non-standard residues; d marks the D form. Peptide text beside a SMILES is read from it. I, II: the chains in the order shown. X1 = NC(=O)[C@H](Cc1cn(CCOCCOCCOCCC(=O)[*:2])nn1)N[*:1]; Tle = CC(C)(C)[C@H](N)C(=O)O; dDab = NCC[C@@H](N)C(=O)O; hSer = N[C@@H](CCO)C(=O)O; Dab = NCC[C@H](N)C(=O)O

Assays:
Format in all cases: functional
Klebsiella pneumoniae [1] = test: Antibacterial activity against Klebsiella pneumoniae producing NDM1 assessed as inhibition of bacterial growth after 16 hrs by broth microdilution method
Procedure, shortened: (§1)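 MIC per CLSI broth microdilution. Strains streaked from glycerol stocks on blood agar, 16 h at 37 °C. Single colonies inoculated into cation-adjusted Mueller-Hinton broth (10 mg L–1 Mg2+, 25 mg L–1 Ca2+). Peptides serially diluted in this broth with 0.002% (v/v) final polysorbate-80 in polypropylene plates. Inoculum 5 × 10^5 CFU mL–1. Plates sealed, 16 h at 37 °C, growth scored visually. MIC in μg/mL, triplicates on two separate days.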

Pseudomonas aeruginosa [2] = test: Antibacterial activity against Pseudomonas aeruginosa M-120 assessed as inhibition of bacterial growth after 16 hrs by broth microdilution method; procedure, shortened: as §1
Escherichia coli [3] = test: Antibacterial activity against Escherichia coli producing MCR3 assessed as inhibition of bacterial growth after 16 hrs by broth microdilution method; procedure, shortened: as §1
Acinetobacter baumannii [4] = test: Antibacterial activity against Acinetobacter baumannii ATCC 17978 assessed as inhibition of bacterial growth after 16 hrs by broth microdilution method; procedure, shortened: as §1
Escherichia coli [5] = test: Antibacterial activity against Escherichia coli producing MCR2 assessed as inhibition of bacterial growth after 16 hrs by broth microdilution method; procedure, shortened: as §1
Acinetobacter baumannii [6] = test: Antibacterial activity against Acinetobacter baumannii ATCC 9955 assessed as inhibition of bacterial growth after 16 hrs by broth microdilution method; procedure, shortened: as §1
Klebsiella pneumoniae [7] = test: Antibacterial activity against Klebsiella pneumoniae ATCC 11228 assessed as inhibition of bacterial growth after 16 hrs by broth microdilution method; procedure, shortened: as §1
Acinetobacter baumannii [8] = test: Antibacterial activity against multidrug-resistant Acinetobacter baumannii assessed as inhibition of bacterial growth after 16 hrs by broth microdilution method
Procedure, shortened: (§2)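 CLSI broth microdilution. Strains grown from glycerol stocks on blood agar 16 h at 37 °C; colonies used to inoculate CAMHB containing 10 mg L–1 Mg2+ and 25 mg L–1 Ca2+. Peptides dissolved in CAMHB with 0.002% (v/v) final polysorbate-80, serially diluted in polypropylene plates; inoculum 5 × 10^5 CFU mL–1. Sealed, 16 h at 37 °C, growth scored visually. MIC in μg/mL; three or more measurements on multiple days.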

Pseudomonas aeruginosa [9] = test: Antibacterial activity against Pseudomonas aeruginosa producing NDM1 assessed as inhibition of bacterial growth after 16 hrs by broth microdilution method; procedure, shortened: as §2
Staphylococcus aureus = test: Antibacterial activity against methicillin resistant Staphylococcus aureus USA300 by measuring MIC after 16 hrs by broth microdilution method; procedure, shortened: as §2
Escherichia coli [10] = test: Antibacterial activity against Escherichia coli producing NDM1 assessed as inhibition of bacterial growth after 16 hrs by broth microdilution method; procedure, shortened: as §2
Pseudomonas aeruginosa [11] = test: Antibacterial activity against Pseudomonas aeruginosa NRZ 08418 producing NDM1 assessed as inhibition of bacterial growth after 16 hrs by broth microdilution method; procedure, shortened: as §1
Escherichia coli [12] = test: Antibacterial activity against Escherichia coli producing MCR1 assessed as inhibition of bacterial growth after 16 hrs by broth microdilution method; procedure, shortened: as §1
Escherichia coli [13] = test: Antibacterial activity against Escherichia coli ATCC 35218 assessed as inhibition of bacterial growth after 16 hrs by broth microdilution method; procedure, shortened: as §1
Pseudomonas aeruginosa [14] = test: Antibacterial activity against Pseudomonas aeruginosa ATCC 27853 assessed as inhibition of bacterial growth after 16 hrs by broth microdilution method; procedure, shortened: as §1
Acinetobacter baumannii [15] = test: Antibacterial activity against Acinetobacter baumannii NRZ 00687 producing NDM2 assessed as inhibition of bacterial growth after 16 hrs by broth microdilution method; procedure, shortened: as §1

SMILES | MIC (Klebsiella pneumoniae [1]) | MIC (Pseudomonas aeruginosa [2]) | MIC (Escherichia coli [3]) | MIC (Acinetobacter baumannii [4]) | MIC (Escherichia coli [5]) | MIC (Acinetobacter baumannii [6]) | MIC (Klebsiella pneumoniae [7]) | MIC (Acinetobacter baumannii [8]) | MIC (Pseudomonas aeruginosa [9]) | MIC (Staphylococcus aureus) | MIC (Escherichia coli [10]) | MIC (Pseudomonas aeruginosa [11]) | MIC (Escherichia coli [12]) | MIC (Escherichia coli [13]) | MIC (Pseudomonas aeruginosa [14]) | MIC (Acinetobacter baumannii [15])
CC(C)C[C@@H]1NC(=O)[C@@H](Cc2ccccc2)NC(=O)[C@H](CCN)NC(=O)[C@@H](NC(=O)[C@H](CCN)NC(=O)[C@@H](NC(=O)[C@H](CCN)NC(=O)CC[C@@H]2NC(=O)[C@H](CCN)NC(=O)[C@H](Cc3ccc(O)cc3)NC(=O)[C@H]([C@@H](C)O)NC(=O)[C@H](C(C)C)NC(=O)[C@@H]3CCCN3C(=O)[C@@H](C)NC(=O)[C@H](CO)NC(=O)[C@H](C)NC(=O)[C@H](C(C)(C)C)NC(=O)[C@H](CCO)NC(=O)[C@H](Cc3c[nH]c4ccccc34)NC(=O)[C@H](CCO)NC(=O)[C@@H](CCN)NC2=O)[C@@H](C)O)CCNC(=O)[C@H]([C@@H](C)O)NC(=O)[C@H](CCN)NC(=O)[C@H](CCN)NC1=O (I: cyclo([dDab][hSer]W[hSer][Tle]AS[dA]PVTY[Dab]E) / II: [Dab]T[Dab][Dab][Dab][dF]L[Dab][Dab]T; amide I:14-II:N; lactam II:4-II:C) | 0.4 µg/mL (≈ 0.156 µM) | 1.6 µg/mL (≈ 0.624 µM) | 0.4 µg/mL (≈ 0.156 µM) | 0.4 µg/mL (≈ 0.156 µM) | 0.4 µg/mL (≈ 0.156 µM) | 0.2 µg/mL (≈ 0.0779 µM) | 0.2 µg/mL (≈ 0.0779 µM) | 0.4 µg/mL (≈ 0.156 µM) | 0.8 µg/mL (≈ 0.312 µM) | > 6.4 µg/mL | 0.1 µg/mL (≈ 0.039 µM) |  |  |  |  | 
CC(C)C[C@@H]1NC(=O)[C@@H](CC(C)C)NC(=O)[C@H](CCN)NC(=O)[C@@H](NC(=O)[C@H](CCN)NC(=O)[C@@H](NC(=O)[C@H](CCN)NC(=O)CC[C@@H]2NC(=O)[C@H](CCN)NC(=O)[C@H](Cc3ccc(O)cc3)NC(=O)[C@H]([C@@H](C)O)NC(=O)[C@H](C(C)C)NC(=O)[C@@H]3CCCN3C(=O)[C@@H](C)NC(=O)[C@H](CO)NC(=O)[C@H](C)NC(=O)[C@H](C(C)(C)C)NC(=O)[C@H](CCO)NC(=O)[C@H](Cc3c[nH]c4ccccc34)NC(=O)[C@H](CCO)NC(=O)[C@@H](CCN)NC2=O)[C@@H](C)O)CCNC(=O)[C@H]([C@@H](C)O)NC(=O)[C@H](CCN)NC(=O)[C@H](CCN)NC1=O (I: cyclo([dDab][hSer]W[hSer][Tle]AS[dA]PVTY[Dab]E) / II: [Dab]T[Dab][Dab][Dab][dL]L[Dab][Dab]T; amide I:14-II:N; lactam II:4-II:C) | 0.8 µg/mL (≈ 0.316 µM) |  | 0.2 µg/mL (≈ 0.079 µM) |  | 0.2 µg/mL (≈ 0.079 µM) | 0.2 µg/mL (≈ 0.079 µM) |  | 0.2 µg/mL (≈ 0.079 µM) | 0.4 µg/mL (≈ 0.158 µM) | > 6.4 µg/mL | 0.1 µg/mL (≈ 0.0395 µM) | 0.8 µg/mL (≈ 0.316 µM) | 0.2 µg/mL (≈ 0.079 µM) | 0.2 µg/mL (≈ 0.079 µM) |  | 
CC(C)C[C@@H]1NC(=O)[C@@H](CC(C)C)NC(=O)[C@H](CCN)NC(=O)[C@@H](NC(=O)[C@H](CCN)NC(=O)[C@@H](NC(=O)CCOCCOCCOCCn2cc(C[C@H](NC(=O)CC[C@@H]3NC(=O)[C@H](CCN)NC(=O)[C@H](Cc4ccc(O)cc4)NC(=O)[C@H]([C@@H](C)O)NC(=O)[C@H](C(C)C)NC(=O)[C@@H]4CCCN4C(=O)[C@@H](C)NC(=O)[C@H](CO)NC(=O)[C@H](C)NC(=O)[C@H](C(C)(C)C)NC(=O)[C@H](CCO)NC(=O)[C@H](Cc4c[nH]c5ccccc45)NC(=O)[C@H](CCO)NC(=O)[C@@H](CCN)NC3=O)C(N)=O)nn2)[C@@H](C)O)CCNC(=O)[C@H]([C@@H](C)O)NC(=O)[C@H](CCN)NC(=O)[C@H](CCN)NC1=O (I: cyclo([dDab][hSer]W[hSer][Tle]AS[dA]PVTY[Dab]E) / II: T[Dab][Dab][Dab][dL]L[Dab][Dab]T; linker I:14-II:N via X1; lactam II:3-II:C) |  | 8 µg/mL (≈ 2.88 µM) |  |  | 16 µg/mL (≈ 5.77 µM) | 8 µg/mL (≈ 2.88 µM) | 8 µg/mL (≈ 2.88 µM) | 4 µg/mL (≈ 1.44 µM) | 4 µg/mL (≈ 1.44 µM) | > 64 µg/mL |  |  | 16 µg/mL (≈ 5.77 µM) | 2 µg/mL (≈ 0.721 µM) | 4 µg/mL (≈ 1.44 µM) | 2 µg/mL (≈ 0.721 µM)
CC(C)[C@@H]1NC(=O)[C@@H]2CCCN2C(=O)[C@@H](C)NC(=O)[C@H](CO)NC(=O)[C@H](C)NC(=O)[C@H](C(C)(C)C)NC(=O)[C@H](CCO)NC(=O)[C@H](Cc2c[nH]c3ccccc23)NC(=O)[C@H](CCO)NC(=O)[C@@H](CCN)NC(=O)[C@H](CCC(N)=O)NC(=O)[C@H](CCN)NC(=O)[C@H](Cc2ccc(O)cc2)NC(=O)[C@H]([C@@H](C)O)NC1=O (cyclo([dDab][hSer]W[hSer][Tle]AS[dA]PVTY[Dab]Q)) |  |  |  |  |  |  |  |  |  | > 64 µg/mL |  |  |  |  |  | 
